# High-throughput results (PubChem)
# Shown are actives, neighbours in structure and some others; about 3.7% of the full set was active somewhere.
# XBP1 UPR activ: activators of adaptive XBP1 UPR arm, primary screen, cell-based, CHO-XBP1 luciferase reporter, luminescence, uHTS; IRE1-XBP1 UPR activation; percent of tunicamycin response, DMSO as zero; activation, % at 20 µM; 330,000 compounds, 0.33% hits; AID 463104, 2010;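 active means versus positive control, 20 µM dose yields 30% or more activation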;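 further: 100% = tunicamycin at 10 µg/mL and 0% = DMSO only wells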
#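 assay system = CHO-XBP1 luciferase reporter cells | amount = 1000 cells/well | buffer or medium = F12 plus 10% FBS | compound dosing = single point, 20 µM final compound, 1% DMSO | incubation = 16-18 h cell attachment at 37 °C, then 6 h compound exposure | detection = Steady-Glo luminescence read | controls = tunicamycin 10 µg/mL and vehicle-only wells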
# CHOP UPR activ: activators of apoptotic CHOP UPR arm, primary screen, cell-based, CHO-CHOP luciferase reporter, luminescence, uHTS; UPR activation; percent of tunicamycin response over DMSO baseline; activation, % at 10 µM; 330,000 compounds, 0.34% hits; AID 449763, 2010;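 active means at 10 µM dose, activation of 40% or more, normalized to positive control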;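 further: 100% = tunicamycin at 10 µg/mL and 0% = DMSO alone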
#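 Dosing – one dose, 10 µM in 0.5% DMSO · System – CHO-CHOP cells, stable luciferase reporter of PERK-eIF2a-CHOP signalling · Input – 500 cells/well · Control set – tunicamycin 10 µg/mL final as positive, DMSO-only wells as negative · Timing – 6 h compound treatment, 37 °C · Measure – % activation vs tunicamycin · Technique – luminescence read with Steady-Glo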
# Dynein cargo inh: inhibitors of GR-EGFP nuclear translocation, primary screen, dynein cargo transport inhibitor project, imaging, high-content, 3617.4 mouse cells. test concentration mostly 20 µM; stimulated with dexamethasone, 1 µM; active compounds read low. z-score, hits read low. 220,000 compounds, 0.47% hits. AID 1381, 2008;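 active means plate z-score of nuclear minus cytoplasmic receptor signal below a set negative limit, without overly bright fluorescence or cell loss, cut at about -3.5 in these data, passing the limit was not always enough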;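 further: z-score of nuclear minus cytoplasmic ring GR-EGFP intensity difference per well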
#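 Buffer or medium – tet-free medium with charcoal-stripped serum · Signal – automated 10x imaging of fixed Hoechst-stained cells · Also added – dexamethasone agonist, 1.0 µM final, for 30 min · Incubation – induction 48 h, compound 1 h, agonist 30 min · Read-out – GR-EGFP nuclear translocation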
# Mdm2 MdmX PPI: inhibitors of human Mdm2-MdmX association, primary screen, cell-based, luminescence, split luciferase, SaOS-2, uHTS | SaOS-2 split-luciferase Mdm2/MdmX complementation | AID 485346, 2010 | inhibition, % at 8 µM | Protein Mdm4 (Homo sapiens) + E3 ubiquitin-protein ligase Mdm2 (Homo sapiens), … | 330,000 compounds, 3% hits;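 active means inhibition of at least 50% at 8 µM in the primary screen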
# MDM2 E3 inh: MDM2-luciferase reporter signal enhancers, primary screen, MDM2 E3 ligase inhibitor project, cell-based, luminescence, 1536-well. 210,000 compounds, 0.11% hits. cell-based MDM2 ubiquitination luciferase reporter, 2 h; 0 = plate control, 100 = twice control, blank-subtracted. signal enhancement, % at 5 µM. AID 1230, 2008;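 active means signal enhancement of 30% or more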;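 further: luminescence tracks abundance of the self-degrading MDM2-luciferase fusion protein; higher signal means inhibition of MDM2 E3 ligase activity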
#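 Test system: stable mammalian line carrying autodegrading MDM2–luciferase fusion reporter; quantity: 2000 cells in each well; times: 4 h cell settling then 2 h compound exposure, 37 °C; detection: luminescence with SteadyLite reagent, 15 min at room temperature; evaluation: percent signal gain over controls, blank-subtracted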
# B2AR ag: beta2AR agonists driving receptor internalization, primary screen, cell-based, FAP fluorogen, flow cytometry. Beta-2 adrenergic receptor (Homo sapiens), P07550. 340,000 compounds, 0.43% hits. response, % (concentration not given with the values). AID 504454, 2011. Am2.2-beta2AR cells;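 active means response above a set limit, near 3 SD of response in nonfluorescent compounds, cut at about 42% in these data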
# Target sequence (P07550 whole entry, looked up): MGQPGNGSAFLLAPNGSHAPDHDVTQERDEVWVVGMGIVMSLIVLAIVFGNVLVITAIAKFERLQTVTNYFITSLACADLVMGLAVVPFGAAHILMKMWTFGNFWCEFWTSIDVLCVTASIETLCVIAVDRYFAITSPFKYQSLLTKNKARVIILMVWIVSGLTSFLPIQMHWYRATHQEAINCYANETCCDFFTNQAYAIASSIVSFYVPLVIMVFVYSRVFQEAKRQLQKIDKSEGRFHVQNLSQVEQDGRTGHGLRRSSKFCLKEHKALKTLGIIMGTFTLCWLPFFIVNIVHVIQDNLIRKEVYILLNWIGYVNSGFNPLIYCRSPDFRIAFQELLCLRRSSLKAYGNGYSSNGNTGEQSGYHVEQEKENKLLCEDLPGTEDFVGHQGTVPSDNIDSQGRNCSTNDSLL
# The depositor's hits bear a star; nt = not tested or not shown.
SMILES,XBP1 UPR activ,CHOP UPR activ,Dynein cargo inh,Mdm2 MdmX PPI,MDM2 E3 inh,B2AR ag
CC(=O)N1CC(=O)N(c2ccccc2)C1=O,-3,-1,nt,-20,nt,5
COc1cccc2[nH]c(C(=O)NCc3ccccc3)cc12,-1,2,nt,25,nt,-3
C#CCOCCOCCOCCNc1nc(N2CCN(C(=O)[C@H](Cc3cc4ccccc4[nH]3)n3cc([C@@H](N)Cc4ccc(O)cc4)nn3)CC2)nc(N2CCN(C(=O)[C@H](Cc3cc4ccccc4[nH]3)n3cc([C@@H](N)CC(C)C)nn3)CC2)n1,nt,nt,-0.5,nt,-1,73*
Cc1[nH]c2ccc(Cl)cc2c(=O)c1CN1CCCC1,-1,1,-0.87,6,35*,4
Cc1cc2cc(C=O)c(Cl)nc2cc1C,0,3,0.21,17,-8,48*
COC(=O)Cn1c(=NC(=O)c2nc3ccccc3s2)sc2cc(S(C)(=O)=O)ccc21,42*,2,1.7,33,1,nt
Cc1nnc(NC(=O)CSc2nnc(Cc3cccn3C)n2CCc2ccccc2)s1,-1,0,1.2,-14,-7,-7
CN(CC(=O)Nc1ccccc1Cl)C(=O)COC(=O)C1CCN(c2ccc(C(F)(F)F)cn2)CC1,-4,5,nt,15,nt,7
CN1CCN(CCCNC(=O)c2ccc(/C=C3\Sc4ccccc4N(Cc4ccccc4F)C3=O)cc2)CC1,nt,nt,-0.91,nt,-6,88*
COc1ccc(OCC(=O)N/N=C(\C)CC(=O)Nc2cccc([N+](=O)[O-])c2)cc1,7,1,-0.77,9,32*,-1
CCc1cc2c(COC(=O)c3cccc(S(C)(=O)=O)c3)cc(=O)oc2cc1O,2,-1,nt,14,nt,61*
Cc1cccc(COc2ccc(/C=N/NC(=O)c3nnn(-c4nonc4N)c3COc3ccc(F)cc3)cc2)c1,37*,7,-0.2,46,nt,-14
CC1CC(=O)Nc2ccccc2N1C(=O)CSc1nnnn1C(C)C (stereo unspecified),-2,1,nt,-23,nt,-6
Cc1ccc(-c2nn3c(C)nnc3c3ccccc23)cc1S(=O)(=O)NCCN1CCOCC1,2,2,-0.34,24,6,-2
CCN(CC)c1ccc2cc(-c3nnc(-c4ccccc4)o3)c(=O)oc2c1,-4,6,-4.5*,-37,-2,nt
Cn1c2ccccc2c2ccc3c(c21)C(=O)C=CC3=O,nt,nt,nt,nt,nt,76*
CCCOC(=O)c1ccc(O)c(OC)c1,-2,0,0.52,-16,45*,7
COc1cc(OC)cc(C(=O)O/N=C(\N)c2ccncc2)c1,1,3,-0.5,14,-3,6
Cc1nc2n(n1)C(O)c1cc([N+](=O)[O-])ccc1S2 (stereo unspecified),4,0,-0.16,-4,-23,nt
COCCN(CC(=O)Nc1cc(Cl)ccc1-n1cncn1)Cc1nc2ccccc2c(=O)[nH]1,-1,-2,nt,-2,nt,-2
N#CCN1CCN(CC(=O)Nc2ccc(OCc3ccccc3)cc2)CC1,0,0,0.0038,15,0,42*
C#CCOCCOCCOCCNc1nc(N2CCN(C(=O)CCCCCCCCCCNC(=O)[C@H](CCCCN)n3cc(C[C@@H](C)CC)nn3)CC2)nc(N2CCN(C(=O)CCCCCCCCCCNC(=O)[C@H](CCCCN)n3cc(C[C@@H](C)CC)nn3)CC2)n1,nt,nt,nt,nt,nt,42*
Cc1ccc2oc(=O)c3cnn(CC(=O)N4CCc5ccccc5C4)c3c2c1,-2,2,-0.99,-7,-2,1
O=C(O)c1ccccc1NC(=O)C(Cc1ccccc1)N1C(=O)c2ccccc2C1=O (stereo unspecified),-4,0,nt,12,nt,3
Cc1nc2c(-c3ccc(F)cc3)c(C)nn2c(C)c1CCC(=O)Nc1ccccc1F,-3,0,0.47,22,nt,-4
